Experimental data reported in ChEMBL document CHEMBL2401676, “Synthesis and biological evaluation of pyrrolidine derivatives as novel and potent sodium channel blockers for the treatment of ischemic stroke” (Bioorg Med Chem Lett, 2013).

Columns and labels:
hERG (KCNH2) = hERG (KCNH2) (Homo sapiens, UniProt Q12809); assay: Inhibition of human ERG channel expressed in HEK293 cells at 1 uM by voltage patch clamp technique; format: cell-based; conditions: HEK293 cells that express hERG
[1] = Inhibition of sodium channel in Wistar rat cerebrocortical synaptosomes assessed as inhibition of veratridine-induced depolarization using rhodamine-6G by spectrofluorometry; format: subcellular, Brain
[2] = Neuroprotective activity in guinea pig papillary muscles assessed as action potential duration at 90% repolarization at 3 uM after 30 mins relative to control; format: functional, Cavia porcellus, Muscle tissue
In short: (§1)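 Intracellular action potentials were evoked by 1 ms pulses at 1.5–3 times the voltage threshold, with all solutions held at 36 °C. APD90 was recorded before and 30 min after compound exposure and expressed against the pre-treatment value.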

[3] = Neuroprotective activity in guinea pig papillary muscles assessed as action potential duration at 90% repolarization at 10 uM after 30 mins relative to control; format: functional, Cavia porcellus, Muscle tissue; in short: as §1
[4] = Neuroprotective activity in guinea pig papillary muscles assessed as action potential duration at 90% repolarization at 30 uM after 30 mins relative to control; format: functional, Cavia porcellus, Muscle tissue; in short: as §1
[5] = Neuroprotective activity in guinea pig papillary muscles assessed as action potential duration at 90% repolarization at 100 uM after 30 mins relative to control; format: functional, Cavia porcellus, Muscle tissue
In short: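 Action potentials were evoked by 1 ms stimuli at 1.5–3 times threshold voltage, with all solutions kept at 36 °C. APD90 was recorded before compound exposure and again 30 min after.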

Rattus norvegicus [6] = assay: Neuroprotective activity in Wistar rat transient middle cerebral artery occlusion model at 2.5 mg/kg, sc administered 30 mins after occlusion; format: functional; conditions: route subcutaneous
In short: (§2)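 Female Wistar rats, 8 weeks old, underwent 90 min transient MCAO followed by reperfusion. Drug was given sc 30 min after occlusion at 0.8, 2.5 or 8.2 mg/kg, and controls received an equal volume of saline. At 24 h the brain was cut into 7 slices and TTC-stained. Infarct area per slice was measured by image analysis and summed to infarct volume; n = 5–6, mean ± SEM, Student's t-test.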

Rattus norvegicus [7] = assay: Neuroprotective activity in Wistar rat transient middle cerebral artery occlusion model at 0.8 mg/kg, sc administered 30 mins after occlusion; format: functional; conditions: route subcutaneous; in short: as §2
Rattus norvegicus [8] = assay: Neuroprotective activity in Wistar rat transient MCAO model assessed as reduction in cerebral infarction size at 8.2 mg/kg, sc (reference value: 379.8 +/- 43.8 mm'3); format: functional; conditions: route subcutaneous; in short: as §2
Rattus norvegicus [9] = assay: Neuroprotective activity in Wistar rat transient middle cerebral artery occlusion model at 8.2 mg/kg, sc administered 30 mins after occlusion; format: functional; conditions: route subcutaneous; in short: as §2
Rattus norvegicus [10] = assay: Neuroprotective activity in sc dosed Wistar rat transient middle cerebral artery occlusion model administered 30 mins after occlusion; format: functional, organism-based; in short: as §2

Chain of hERG (KCNH2) (Q12809 whole entry): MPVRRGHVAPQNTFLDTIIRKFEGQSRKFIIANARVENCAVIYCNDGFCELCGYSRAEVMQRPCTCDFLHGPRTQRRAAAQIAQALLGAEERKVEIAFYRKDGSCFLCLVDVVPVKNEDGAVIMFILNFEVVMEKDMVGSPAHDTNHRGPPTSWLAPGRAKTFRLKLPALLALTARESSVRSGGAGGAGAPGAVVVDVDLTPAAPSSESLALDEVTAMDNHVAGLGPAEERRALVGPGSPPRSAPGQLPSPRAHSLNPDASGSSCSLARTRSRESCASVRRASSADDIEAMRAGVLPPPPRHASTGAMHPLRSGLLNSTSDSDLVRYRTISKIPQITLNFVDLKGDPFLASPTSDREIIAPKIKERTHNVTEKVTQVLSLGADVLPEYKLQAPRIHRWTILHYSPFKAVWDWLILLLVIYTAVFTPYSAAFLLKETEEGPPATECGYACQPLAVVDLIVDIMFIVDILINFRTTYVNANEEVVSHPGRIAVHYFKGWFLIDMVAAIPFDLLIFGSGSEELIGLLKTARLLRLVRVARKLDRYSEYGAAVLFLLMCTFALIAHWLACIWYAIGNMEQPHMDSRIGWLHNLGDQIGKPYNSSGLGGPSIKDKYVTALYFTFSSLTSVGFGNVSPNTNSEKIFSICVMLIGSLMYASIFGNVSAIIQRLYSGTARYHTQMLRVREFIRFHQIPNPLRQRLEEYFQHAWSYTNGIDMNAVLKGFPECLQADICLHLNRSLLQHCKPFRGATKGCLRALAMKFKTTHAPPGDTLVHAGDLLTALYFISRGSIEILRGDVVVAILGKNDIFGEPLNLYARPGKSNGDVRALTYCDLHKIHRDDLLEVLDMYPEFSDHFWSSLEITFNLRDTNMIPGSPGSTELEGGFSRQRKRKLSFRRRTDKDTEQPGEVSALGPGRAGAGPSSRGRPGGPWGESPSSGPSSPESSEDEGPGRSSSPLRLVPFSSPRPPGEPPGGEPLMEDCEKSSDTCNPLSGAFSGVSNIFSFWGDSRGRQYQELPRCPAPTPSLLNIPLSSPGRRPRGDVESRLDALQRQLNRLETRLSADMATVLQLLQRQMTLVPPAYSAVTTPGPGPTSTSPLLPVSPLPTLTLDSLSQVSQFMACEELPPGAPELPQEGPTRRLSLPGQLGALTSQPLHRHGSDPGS

Structure (SMILES) | inhibition at 1 µM (hERG (KCNH2)) [%] | IC50 [1] [nM] | also measured
Cc1nc(OCCCCCN2CCCCC2)cc(-c2ccc(F)cc2)n1 | 60 | – | –
Cc1cc(OC[C@@H](O)CN2CCN(c3ccc(Cc4ccc(F)cc4)cc3)CC2)c(C)c(C)c1N | 78 | – | –
c1ccc(CN2C[C@H](NC3CCCCC3)[C@@H](c3ccccc3)C2)cc1 | – | 570 | –
c1ccc(CN2C[C@@H](NC3CCCCC3)[C@H](c3ccccc3)C2)cc1 | – | 540 | –
C[C@@H](CN1CC[C@@]2(C)c3cccc(O)c3C[C@@H]1C2(C)C)OCc1ccccc1.Cl | 69 | – | Activity [2]: 96.6%; Activity [3]: 89.1%; Activity [4]: 72.9%
OC(COc1ccc2c(c1)CCC2)CN1CCC(c2nc3ccccc3[nH]2)CC1 (configuration not stated) | 99 | – | –
c1ccc(CN2C[C@H](NC3CCCCC3)[C@H](c3ccccc3)C2)cc1 | 28 | 560 | –
O=C(N[C@@H]1CN(Cc2ccccc2)C[C@H]1c1ccccc1)c1ccccc1 (racemic) | 45 | 1900 | –
c1ccc(CN[C@@H]2CN(Cc3ccccc3)C[C@H]2c2ccccc2)cc1 (racemic) | 57 | 640 | –
O=C(N[C@@H]1CN(Cc2ccccc2)C[C@H]1c1ccccc1)C1CCCCC1 (racemic) | 31 | 480 | –
c1ccc(CN2C[C@@H](NCC3CCCCC3)[C@H](c3ccccc3)C2)cc1 (racemic) | 60 | 320 | –
c1ccc(CN2C[C@@H](Nc3ccccc3)[C@H](c3ccccc3)C2)cc1 (racemic) | 43 | 480 | –
O=C(N[C@@H]1CN(Cc2ccccc2)C[C@H]1C1CCCCC1)C1CCCCC1 (racemic) | 45 | 740 | –
c1ccc(CN[C@@H]2CN(Cc3ccccc3)C[C@H]2C2CCCCC2)cc1 (racemic) | 79 | 900 | –
c1ccc(CN2C[C@@H](NC3CCCCC3)[C@H](C3CCCCC3)C2)cc1 (racemic) | 35 | 740 | –
Cl.Cl.c1ccc(CN2C[C@@H](NC3CCCCC3)[C@H](c3ccccc3)C2)cc1 (racemic) | 8.4 | 510 | Activity [5]: 90.8%; Activity (Rattus norvegicus [6]): 37%; Activity [3]: 95.3%; Activity [4]: 92.3%; Activity (Rattus norvegicus [7]): 27%; Activity (Rattus norvegicus [8]): 166.7 mm3; Activity (Rattus norvegicus [9]): 56%
c1ccc(CN2C[C@@H](NCC3CCCCC3)[C@H](C3CCCCC3)C2)cc1 (racemic) | 60 | 560 | –
c1ccc([C@@H]2CN(C3CCCCC3)C[C@H]2NC2CCCCC2)cc1 (racemic) | – | 3350 | –
c1ccc([C@@H]2CN(CC3CCCCC3)C[C@H]2NC2CCCCC2)cc1 (racemic) | 45 | 380 | –
c1ccc(CN2C[C@@H](NC3CCCCC3)[C@H](c3ccccc3)C2)cc1 (racemic) | – | – | Activity (Rattus norvegicus [10]): Dose-dependent effect
